Source: PubChem
APJ agonist – agonists of human APJ apelin receptor; P35414; CHO-K1 APJ PathHunter beta-arrestin, luminescence; 0% DMSO wells, 100% apelin; activation, % at 20 µM; hit rate 0.11% among 330,000;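 active = activation more than six SD over the plate average, tested at 20 µM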
Target sequence (P35414 whole entry, looked up): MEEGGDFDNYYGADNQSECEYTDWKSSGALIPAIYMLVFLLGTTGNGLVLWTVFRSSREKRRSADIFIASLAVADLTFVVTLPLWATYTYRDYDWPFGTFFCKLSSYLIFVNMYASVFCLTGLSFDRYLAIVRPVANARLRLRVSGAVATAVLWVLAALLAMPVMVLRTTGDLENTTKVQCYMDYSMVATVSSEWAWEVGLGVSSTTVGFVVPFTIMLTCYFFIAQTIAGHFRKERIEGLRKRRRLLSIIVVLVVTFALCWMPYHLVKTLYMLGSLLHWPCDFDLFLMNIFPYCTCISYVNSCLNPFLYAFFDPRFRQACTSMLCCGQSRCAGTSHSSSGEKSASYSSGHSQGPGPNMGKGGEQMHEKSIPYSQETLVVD
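system = engineered CHO-K1 APJ arrestin reporter cells | input = 1000 cells per well | timing = overnight seeding, 90 min compound at 25 °C, 1 h detection | measured by = enzyme-fragment complementation luminescence | read-out = beta-arrestin recruitment to APJ as agonist activity, luminescent signal | control set = negative DMSO alone, positive Apelin-13 at 10 nM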
H9c2 TAG inh – reduces triacylglycerol accumulation in H9c2 cells. Nile Red lipid (TAG) fluorescence; cells loaded with 200 µM oleic acid. inhibition, % at 12.5 µM. hit rate 0.66% among 230,000;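 active = pattern-corrected inhibition of lipid staining of at least 50% with the nuclear-stain viability signal not falling by more than 50%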
EBI2 antag – blocks human EBI2 receptor beta-arrestin signaling; P32249; EBI2 beta-arrestin recruitment, luminescence, 7a,25-OHC stimulated; inhibition, % at 5 µM; hit rate 0.81% among 360,000; in the data active = inhibition above about 38%;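 note: enzyme fragment complementation signal reports receptor beta-arrestin coupling in cells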
Target sequence (P32249 whole entry, looked up, the tested form may be a part): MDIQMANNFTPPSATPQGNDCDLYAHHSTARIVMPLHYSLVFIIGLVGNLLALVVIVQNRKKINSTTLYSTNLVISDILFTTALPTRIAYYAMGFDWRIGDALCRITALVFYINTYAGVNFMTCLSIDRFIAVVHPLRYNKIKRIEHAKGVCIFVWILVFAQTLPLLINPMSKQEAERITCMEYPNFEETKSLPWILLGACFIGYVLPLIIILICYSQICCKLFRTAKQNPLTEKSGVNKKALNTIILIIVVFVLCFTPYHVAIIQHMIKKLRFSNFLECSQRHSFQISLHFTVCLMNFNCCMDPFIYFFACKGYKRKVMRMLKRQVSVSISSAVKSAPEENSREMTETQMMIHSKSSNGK
CCR6 antagonist – blocks CCL20-driven beta-arrestin recruitment at human CCR6. CHO-K1 CCR6 PathHunter beta-arrestin, luminescence, CCL20-stimulated. inhibition, % at 20 µM. hit rate 0.49% among 340,000;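 active = compounds whose inhibition of the agonist-driven luminescence signal at 20 µM reaches about 50%, limit read from the data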;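 note: cells stimulated with CCL20 at 14 nM final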
CXCR6 inh – inhibitors of human CXCR6 receptor. O00574. CHO-K1 PathHunter CXCR6 beta-arrestin, luminescence. inhibition, % at 20 µM. hit rate 0.36% among 360,000. AID 602244; in the data active = inhibition above about 34%, passing the limit was not always enough;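 note: antagonist mode with CXCL16 agonist at 10 nM final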
APJ antagonist – blocks the human apelin receptor APJ; inhibition, % at 20 µM; hit rate 0.32% among 330,000; CHO-K1 APJ beta-arrestin complementation, luminescence;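 active = inhibition above about 40% at 20 µM, limit read from the data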;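 note: cells challenged with 10 nM apelin-13 agonist together with compound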
EBI2 antag conf – confirmation of human EBI2 receptor antagonists; inhibition, % at 5 µM; EBI2 beta-arrestin luminescence, 7a,25-OHC antagonism; shares compounds with EBI2 antag; hit rate 29% among 2,400;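 active = inhibition of at least 50%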
EBI2 agonist – counter-screen for EBI2 antagonists: EBI2 agonist activity. shares compounds with EBI2 antag. EBI2-expressing cells, agonist mode, luminescence, 60 min; 0% vehicle, 100% 7α,25-dihydroxycholesterol control. activation, % at 5 µM. 2,400 tested, under 10 active;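 active = activation of at least 50%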
bGal counter – beta-galactosidase inhibition counter-screen; shares compounds with EBI2 antag; purified beta-galactosidase, luminescent Galacton Star, 15 min; inhibition, % at 5 µM; hit rate 1% among 2,400; AID 652176;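 active = replicate-average signal at least 3 plate SD below neutral wells, shown as high inhibition, flagging enzyme-inhibiting false positives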;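 note: higher means stronger loss of beta-gal luminescence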
Of the large screens only hits and unclear results are named; the others gave an inactive call (follow-up assays come after a bar, where shown). In the library only some 1.9% were active in any assay of this set; here they are far more common.

c1ccc(Cn2ccnc2C2OCCO2)cc1	none (no result: APJ agonist, CCR6 antagonist, APJ antagonist)
CCOC(=O)c1[nH]c(C)c(C(=O)OCCN2C(=O)c3ccccc3C2=O)c1C	none (no result: H9c2 TAG inh)
Cc1csc(CNc2ncnc3ccc(-c4cccc(Cl)c4)cc23)c1	none
O=C(NNc1cc(N2CCCC2)nc(N2CCCC2)n1)c1ccc([N+](=O)[O-])cc1	none
COc1ccc(-c2nnc(C3CCN(S(=O)(=O)c4ccccc4)CC3)o2)cc1	EBI2 antag 47.4 | EBI2 antag conf inactive | EBI2 agonist inactive | bGal counter inactive
Cc1c(C(=O)N2CCN(S(=O)(=O)c3ccccc3)CC2)oc2ccc(Br)cc12	EBI2 antag 57.6 | EBI2 antag conf inactive | EBI2 agonist inactive | bGal counter inactive
CCNS(=O)(=O)c1ccc(CCC(=O)Nc2cc(Cl)ccc2Oc2ccccc2)cc1	none (no result: H9c2 TAG inh)
O=C(c1cc2cc(Br)ccc2o1)N1CCCCC1	EBI2 antag 57.5 | EBI2 antag conf inactive | EBI2 agonist inactive | bGal counter inactive
CCc1ccc(N2CC(C(=O)Nc3ccc(S(=O)(=O)NCC4CCCO4)cc3)CC2=O)cc1 (centres undefined)	EBI2 antag 60.5 (no result: H9c2 TAG inh) | EBI2 antag conf 64.5 | EBI2 agonist inactive | bGal counter inactive
CCOC(=O)[C@@H]1[C@H]2COc3ccccc3[C@@H]2N2C(=O)N(c3cccc(F)c3)C(=O)[C@@]12C	none
Nc1nc(CSc2ccc(Cl)cc2)nc(N2CCCCC2)n1	EBI2 antag 44.3 | EBI2 antag conf inactive | EBI2 agonist inactive | bGal counter inactive
C(=C/c1nccc2c1[nH]c1ccccc12)/c1ccc2c(c1)OCO2	EBI2 antag 56 (no result: APJ agonist, APJ antagonist) | EBI2 antag conf inactive | EBI2 agonist inactive | bGal counter inactive
CC(=O)Nc1ccc(C(=O)COC(=O)c2cccs2)c(F)c1	none
Cc1ccc(NS(=O)(=O)c2cccc(C(=O)Nc3cccnc3)c2)c(C)c1	none
O=C(NCc1ccc(Cl)cc1)C1CCN(S(=O)(=O)c2ccc(F)cc2)CC1	EBI2 antag 51 | EBI2 antag conf inactive | EBI2 agonist inactive | bGal counter inactive
Cc1cccc(C)c1-n1nnnc1C1(C)CCC(=O)N1Cc1cccc(C(F)(F)F)c1 (centres undefined)	none (no result: APJ agonist, H9c2 TAG inh, CCR6 antagonist, APJ antagonist)
O=c1c(-c2ccco2)nc2ccccc2n1C(c1ccccc1)c1nc2ccccc2[nH]1 (centres undefined)	none (no result: APJ agonist, H9c2 TAG inh, CCR6 antagonist, CXCR6 inh, APJ antagonist)
COc1ccccc1NC(=O)C[n+]1ccccc1C	none
COC(=O)c1ccccc1S(=O)(=O)N1CCC(C(=O)OC(C)C(=O)N(C)Cc2ccccc2)CC1 (centres undefined)	none (no result: APJ agonist, APJ antagonist)
CC(=O)Nc1ccc(C=NNC(=O)CCCC(=O)NN=Cc2ccc(NC(C)=O)cc2)cc1	none (no result: APJ agonist, APJ antagonist)
CCOc1ccc(S(=O)(=O)c2c(C(=O)c3ccc(C)cc3)cnc3cc4c(cc23)OCCO4)cc1	EBI2 antag 47 (no result: H9c2 TAG inh) | EBI2 antag conf inactive | EBI2 agonist inactive | bGal counter inactive
CN1Cc2c(N3CCOCC3)nc(SCc3ccccc3)c(C#N)c2CC1(C)C	none (no result: H9c2 TAG inh)
CCOc1ccc(NC(=S)Nc2ccc(OC)cc2)cc1	EBI2 antag 75 | EBI2 antag conf 63 | EBI2 agonist inactive | bGal counter inactive
COc1cc2oc(=O)cc(CN(Cc3ccccc3)Cc3ccccc3)c2cc1Cl	EBI2 antag 45 (no result: APJ agonist, H9c2 TAG inh, CCR6 antagonist, APJ antagonist) | EBI2 antag conf inactive | EBI2 agonist inactive | bGal counter inactive
COc1ccc(/C=C/c2c(-c3ccc(OC)cc3)sc3ccc(N4CCOCC4)cc23)cc1	EBI2 antag 50.0 | EBI2 antag conf inactive | EBI2 agonist inactive | bGal counter inactive
OC[C@@H]1CN(Cc2cccc(C(F)(F)F)c2)C[C@H](n2cnc3c(NC4CC4)ncnc32)O1	EBI2 antag 65 (no result: APJ agonist, CCR6 antagonist, APJ antagonist) | EBI2 antag conf 62 | EBI2 agonist inactive | bGal counter inactive
COc1ccc(C2=NN(C(=O)CSc3cn(C)c4ccccc34)C(c3ccc(OC)cc3)C2)cc1 (centres undefined)	EBI2 antag 84 | EBI2 antag conf 65 | EBI2 agonist inactive | bGal counter inactive
CC(NC(=O)C1CCN(C(=O)Nc2ccccc2)CC1)c1ccc(Cl)cc1 (centres undefined)	EBI2 antag 46 | EBI2 antag conf inactive | EBI2 agonist inactive | bGal counter inactive
Oc1ccccc1Nc1nc(NCC2CCCO2)c2ccccc2n1 (centres undefined)	none
Cc1ccc(-c2nc3ccc(C)cn3c2Cc2cccc(F)c2)cc1	EBI2 antag 43 (no result: APJ agonist, H9c2 TAG inh, CCR6 antagonist, APJ antagonist) | EBI2 antag conf inactive | EBI2 agonist inactive | bGal counter inactive
CCOc1ccc(NC(=S)Nc2ccc(OCc3ccccc3)cc2)cc1	EBI2 antag 58 (no result: H9c2 TAG inh) | EBI2 antag conf inactive | EBI2 agonist inactive | bGal counter inactive
O=C(CSc1nnc(-c2ccc(O)cc2)n1Cc1ccccc1)NNC(=O)c1ccc(Br)cc1	EBI2 antag 88.8 (no result: H9c2 TAG inh) | EBI2 antag conf 86.7 | EBI2 agonist inactive | bGal counter inactive
COc1ccc(C(=O)OCC(=O)N2CCCCC2)cc1[N+](=O)[O-]	none
Cc1oc2c(c(=O)c1C)C(=O)CC(c1ccccc1)C2 (centres undefined)	none
CC1CCCCN1C(=O)c1ccc(C(=O)Nc2ccc(F)cc2)cc1 (centres undefined)	EBI2 antag 52 (no result: H9c2 TAG inh) | EBI2 antag conf inactive | EBI2 agonist inactive | bGal counter inactive
Cn1c(NNC(=O)C(c2ccccc2)c2ccccc2)cc(=O)n(C)c1=O	none
CCOC(=O)CN(C(=O)Cn1nnc(-c2ccc(OC)cc2)n1)C(C(=O)NC1CCCC1)c1ccc(F)cc1 (centres undefined)	EBI2 antag 74.8 (no result: H9c2 TAG inh) | EBI2 antag conf inactive | EBI2 agonist inactive | bGal counter inactive
O=c1c(Br)c(N2CCCCC2)cnn1-c1ccccc1	none
COc1ccc(N2CCN(C(=O)c3ccc(CNS(=O)(=O)c4ccc(C)cc4)cc3)CC2)cc1	none (no result: H9c2 TAG inh)
O=C(NCc1ccc(Cl)cc1)C1CCC(CNc2c(N3CCCCC3)c(=O)c2=O)CC1 (centres undefined)	EBI2 antag 49.7 | EBI2 antag conf inactive | EBI2 agonist inactive | bGal counter inactive
O=C(C[C@@H]1C[C@@H]2c3cc(NC(=O)C4CCOCC4)ccc3O[C@@H]2[C@H](CO)O1)NCc1ccccn1	none (no result: APJ agonist, CCR6 antagonist, APJ antagonist)
Cc1sc(NC(=O)c2ccco2)c(CN2CCCCC2)c1C	none
COc1cc(OC)cc(C(=O)N[C@H](C(=O)OCC(=O)N2CCN(S(=O)(=O)c3ccc(C)cc3)CC2)C(C)C)c1	none (no result: APJ agonist, APJ antagonist)
C=CCNC(=O)c1c(N)n(-c2cccc(S(N)(=O)=O)c2)c2nc3ccccc3nc12	none
COc1ccc(NC(=O)c2cc3c([nH]c4ccccc43)c(C)n2)cc1	none (no result: H9c2 TAG inh)
Cc1ccc(CNC(=O)CNS(=O)(=O)c2ccc3c(c2)C(C)(C)C(=O)N3C)cc1	none
O=C(Nc1cccc2ccccc12)c1ccc([N+](=O)[O-])o1	none (no result: H9c2 TAG inh)
